Data: ChEMBL document CHEMBL1126276, “Synthesis and antimalarial properties of 1-imino derivatives of 7-chloro-3-substituted-3,4-dihydro-1,9(2H,10H)-acridinediones and related structures” (J Med Chem, 1992)

What was measured:
Plasmodium berghei [1] = assay: Antimalarial activity was measured against mice (Mus musculus) infected with Plasmodium berghei by subcutaneous administration of 640 mg/kg dose; assay type: organism-based; design: dose 640 mg/kg, route subcutaneous; conditions: in vivo, sc
Method in brief: (§1)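 […] in mice infected with a normal drug-sensitive P. berghei strain. Compound dissolved or suspended in sesame or peanut oil, given as a single subcutaneous dose 72 h postinfection.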

Plasmodium berghei [2] = assay: (§2) Antimalarial activity in Plasmodium berghei infected mice (Mus musculus) after 40 mg/kg subcutaneous dose; assay type: functional
Method in brief: (§3)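 Normal drug-sensitive P. berghei strain in mice. Compound dissolved or suspended in sesame or peanut oil, given parenterally as a single subcutaneous dose 72 h postinfection.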

Plasmodium berghei [3] = assay: Antimalarial activity in Plasmodium berghei infected mice (Mus musculus) after subcutaneous 640 mg/kg dose; assay type: functional; method in brief: as §3
Plasmodium berghei [4] = assay: (§4) Antimalarial activity in Plasmodium berghei infected mice (Mus musculus) after 20 mg/kg subcutaneous dose; assay type: functional; method in brief: as §1
Plasmodium berghei [5] = assay: (§5) Antimalarial activity in Plasmodium berghei infected mice (Mus musculus) after 80 mg/kg subcutaneous dose; assay type: functional; method in brief: as §1
Plasmodium berghei [6] = assay: as §2; assay type: functional; method in brief: as §1; remark: listed apart in the source
Plasmodium berghei [7] = assay: Antimalarial activity in Plasmodium berghei infected mice (Mus musculus) after subcutaneous 160 mg/kg dose; assay type: functional; method in brief: as §3
Plasmodium berghei [8] = assay: as §4; assay type: functional; method in brief: as §3; remark: listed apart in the source
Plasmodium berghei [9] = assay: Antimalarial activity in Plasmodium berghei infected mice (Mus musculus) after subcutaneous 320 mg/kg dose; assay type: functional; method in brief: as §3
Plasmodium berghei [10] = assay: Antimalarial activity in Plasmodium berghei infected mice (Mus musculus) after 320 mg/kg subcutaneous dose; assay type: functional; method in brief: as §1
Plasmodium berghei [11] = assay: Antimalarial activity Plasmodium berghei infected mice (Mus musculus) after 640 mg/kg subcutaneous dose; assay type: functional; method in brief: as §1
Plasmodium berghei [12] = assay: as §5; assay type: functional; method in brief: as §3; remark: listed apart in the source
Plasmodium berghei [13] = assay: Antimalarial activity in Plasmodium berghei infected mice (Mus musculus) after 160 mg/kg subcutaneous dose; assay type: functional; method in brief: as §1

SMILES | No. of cured mice (Plasmodium berghei [3]) | No. of cured mice (Plasmodium berghei [7]) | No. of cured mice (Plasmodium berghei [8]) | No. of cured mice (Plasmodium berghei [2]) | Delta mean survival time (Plasmodium berghei [4]) | No. of cured mice (Plasmodium berghei [9]) | No. of cured mice (Plasmodium berghei [12]) | Delta mean survival time (Plasmodium berghei [6]) | Delta mean survival time (Plasmodium berghei [5]) | other results
CC1/C(=N\CCCN(C)C)c2c(nc3ccc(Cl)cc3c2O)CC1c1ccc(Cl)c(Cl)c1 (stereo in doubt) | 4 | – | – | – | – | – | – | – | – | No. of toxic deaths (Plasmodium berghei [1]): 1; No. of cured mice (Plasmodium berghei [2]; 40 mg/kg): 4; Delta mean survival time (Plasmodium berghei [4]; 20 mg/kg): 7.8; Delta mean survival time (Plasmodium berghei [5]; 80 mg/kg): 10.7; Delta mean survival time (Plasmodium berghei [6]; 40 mg/kg): 21
CN(C)CCC/N=C1\CC(c2ccc(Cl)cc2Cl)Cc2c1c(=O)c1cc(Cl)ccc1n2O (stereo not drawn) | 4 | 5 | 4 | 5 | 10.6 | – | – | – | – | No. of toxic deaths (Plasmodium berghei [1]): 1
CC1/C(=N\CCCN(C)C)c2c(nc3ccc(Cl)cc3c2O)CC1c1ccc(C(F)(F)F)cc1 (stereo in doubt; trans) | 1 | – | – | – | – | 4 | – | – | – | No. of cured mice (Plasmodium berghei [7]; 160 mg/kg): 5; No. of cured mice (Plasmodium berghei [8]; 20 mg/kg): 1; Delta mean survival time (Plasmodium berghei [4]; 20 mg/kg): 11; Delta mean survival time (Plasmodium berghei [10]; 320 mg/kg): 3.7; Delta mean survival time (Plasmodium berghei [11]; 640 mg/kg): 2.7
CCN(CC)CCCC/N=C1\CC(c2ccc(C(F)(F)F)cc2)Cc2nc3ccc(Cl)cc3c(O)c21 (stereo not drawn) | 5 | 5 | 2 | 4 | 18.6 | 5 | 5 | 13.6 | – | –
CC1/C(=N\CCCN(C)C)c2c(nc3ccc(Cl)cc3c2O)CC1c1ccc(Cl)cc1Cl (stereo not drawn) | 3 | 5 | 3 | 4 | 0.1 | 4 | 5 | 19.9 | – | Delta mean survival time (Plasmodium berghei [10]): 3.9; Delta mean survival time (Plasmodium berghei [11]): 2.9
CN(C)CCC/N=C1/c2c([nH]c3ccc(Cl)cc3c2=O)CC(c2ccc(Cl)c(Cl)c2)C1Cc1ccccc1 (stereo not drawn) | – | – | – | – | -0.1 | – | – | 0.5 | 0.7 | No. of toxic deaths (Plasmodium berghei [1]): 5; Delta mean survival time (Plasmodium berghei [13]): 6.1; Delta mean survival time (Plasmodium berghei [10]): 7.7
CCN(CC)CC(C)(C)C/N=C1\CC(c2ccc(Cl)cc2Cl)Cc2nc3ccc(Cl)cc3c(O)c21 (stereo not drawn) | 5 | 5 | 3 | 4 | 12.7 | 5 | 5 | 13.7 | – | –
O=c1c2c(n(O)c3ccc(Cl)cc13)CC(c1ccc(C(F)(F)F)cc1)C/C2=N\CCCN(CCO)CCO (stereo not drawn) | 5 | 5 | 2 | 4 | 12 | 5 | 1 | 14.8 | 9.5 | –
CCN(CC)CCCC(C)/N=C1\CC(c2ccc(Cl)cc2Cl)Cc2nc3ccc(Cl)cc3c(O)c21 (stereo not drawn) | 5 | 5 | 3 | 4 | 10.2 | 5 | 5 | 13.7 | – | –
CCN(CC)CC/N=C1\CC(c2ccc(Cl)c(Cl)c2)Cc2c1c(=O)c1cc(Cl)ccc1n2O (stereo not drawn) | 5 | 5 | 1 | 3 | 10.5 | 5 | 3 | 8.8 | 12.7 | –
O=C1CC(c2ccc(C(F)(F)F)cc2)Cc2nc3ccc(Cl)cc3c(O)c21 (stereo not drawn) | 5 | 5 | 1 | 2 | 8.9 | 5 | 4 | 9.9 | 9.4 | –
N=C1CC(c2ccc(C(F)(F)F)cc2)Cc2nc3ccc(Cl)cc3c(O)c21 (stereo not drawn) | 5 | 5 | 1 | 5 | 11.2 | 5 | 5 | – | – | –
O=C1CC(c2ccc(Cl)cc2Cl)Cc2nc3ccc(Cl)cc3c(O)c21 (stereo not drawn) | 5 | 4 | 2 | 3 | 10.3 | 5 | 4 | 18.1 | 15.8 | Delta mean survival time (Plasmodium berghei [13]): 17.8
